Measured values taken from PMC7363052 (Journal of hepatology, 2020).

What was measured:
[1] = Serum ALT and AST in CCl4-treated mice; assay type: in vivo, mouse; conditions: CCl4 0.2 mL/kg i.p. twice per week, 6 weeks (mild), mean ± SEM
TGF-β1 = assay: Hepatic TGF-β1 mRNA by RT-PCR in CCl4-treated mice; assay type: in vivo, mouse; conditions: compared to control
In short: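 Male CD1 mice, 10 weeks old, given CCl4 at 0.2 mL/kg (1:5 in olive oil) i.p. twice weekly; controls received olive oil only. Hepatic TGF-β1 mRNA was measured by RT-PCR and expressed as relative mRNA level by the ΔΔCT method. Values are mean ± SEM, n = 3–6, compared by one-way ANOVA with Tukey's post hoc test.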

integrin αvβ3 [2] = target: integrin αvβ3 (Homo sapiens, UniProt P05106+P06756); assay type: binding; conditions: advanced fibrosis human liver frozen sections, immunofluorescence
integrin αvβ3 (Homo sapiens, UniProt P05106+P06756), sequence (P06756 31-889 limits assumed): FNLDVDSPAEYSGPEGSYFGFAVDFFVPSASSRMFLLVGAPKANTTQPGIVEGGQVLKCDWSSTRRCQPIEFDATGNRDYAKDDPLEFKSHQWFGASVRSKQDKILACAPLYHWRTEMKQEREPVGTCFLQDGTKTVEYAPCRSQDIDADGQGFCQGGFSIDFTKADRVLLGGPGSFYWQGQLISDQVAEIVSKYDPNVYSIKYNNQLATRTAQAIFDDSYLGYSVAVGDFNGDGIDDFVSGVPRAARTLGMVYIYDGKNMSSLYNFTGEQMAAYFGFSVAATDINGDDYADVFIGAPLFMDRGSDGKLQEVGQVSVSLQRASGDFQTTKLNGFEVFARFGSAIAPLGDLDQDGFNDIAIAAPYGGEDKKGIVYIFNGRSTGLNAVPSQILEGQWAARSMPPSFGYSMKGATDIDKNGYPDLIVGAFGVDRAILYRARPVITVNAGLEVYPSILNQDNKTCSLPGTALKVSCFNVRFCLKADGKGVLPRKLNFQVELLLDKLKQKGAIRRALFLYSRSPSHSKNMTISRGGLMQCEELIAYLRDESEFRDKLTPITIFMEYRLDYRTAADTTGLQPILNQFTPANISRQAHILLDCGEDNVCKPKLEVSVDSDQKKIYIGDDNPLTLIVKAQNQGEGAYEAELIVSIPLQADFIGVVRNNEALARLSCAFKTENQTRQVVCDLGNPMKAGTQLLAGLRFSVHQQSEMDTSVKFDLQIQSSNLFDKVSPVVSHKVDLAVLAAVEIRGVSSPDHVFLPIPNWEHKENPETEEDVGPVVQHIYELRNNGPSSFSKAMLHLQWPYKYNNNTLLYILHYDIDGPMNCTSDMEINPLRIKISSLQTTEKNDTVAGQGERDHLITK
integrin αvβ3 (Homo sapiens, UniProt P05106+P06756), sequence (P06756 891-1048 partner limits assumed): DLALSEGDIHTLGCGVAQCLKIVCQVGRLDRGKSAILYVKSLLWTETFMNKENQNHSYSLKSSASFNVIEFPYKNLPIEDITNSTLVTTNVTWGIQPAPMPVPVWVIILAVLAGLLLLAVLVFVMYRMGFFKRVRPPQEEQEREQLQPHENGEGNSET
integrin αvβ3 (Homo sapiens, UniProt P05106+P06756), sequence (P05106 27-788): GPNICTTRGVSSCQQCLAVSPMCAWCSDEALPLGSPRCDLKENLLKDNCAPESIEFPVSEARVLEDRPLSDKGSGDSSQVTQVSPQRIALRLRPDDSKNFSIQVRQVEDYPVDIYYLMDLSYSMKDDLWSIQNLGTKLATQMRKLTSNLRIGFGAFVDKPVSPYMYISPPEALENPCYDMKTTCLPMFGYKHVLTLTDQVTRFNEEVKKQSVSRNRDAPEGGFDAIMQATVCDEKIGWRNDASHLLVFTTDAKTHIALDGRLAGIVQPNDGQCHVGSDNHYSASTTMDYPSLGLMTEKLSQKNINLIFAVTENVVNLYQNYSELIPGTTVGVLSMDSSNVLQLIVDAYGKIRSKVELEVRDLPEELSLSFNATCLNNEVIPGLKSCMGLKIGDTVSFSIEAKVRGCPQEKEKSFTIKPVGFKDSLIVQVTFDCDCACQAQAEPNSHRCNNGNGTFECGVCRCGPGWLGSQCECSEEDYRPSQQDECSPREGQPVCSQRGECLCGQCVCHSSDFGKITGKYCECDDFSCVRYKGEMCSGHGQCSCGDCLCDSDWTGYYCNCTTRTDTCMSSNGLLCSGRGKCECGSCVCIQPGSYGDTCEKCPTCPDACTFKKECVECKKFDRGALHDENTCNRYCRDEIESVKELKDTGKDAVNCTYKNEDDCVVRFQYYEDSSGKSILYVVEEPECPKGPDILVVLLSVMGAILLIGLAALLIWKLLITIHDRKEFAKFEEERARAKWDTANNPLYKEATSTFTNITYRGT
In short: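 Snap-frozen liver sections came from patients with staged fibrosis (F1–F3, n=3 each) and from normal livers. Advanced-fibrosis sections were stained with a FITC-labelled PEG4-linked dimeric cyclic RGD peptide probe (green), plus CD68 or α-SMA (red). Co-localization was read by fluorescence microscopy at original magnification 100X.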

integrin αvβ3 [3] = target: T1, integrin αvβ3 (Mus musculus, UniProt O54890+P43406); assay type: binding; conditions: frozen fibrotic liver sections, severe CCl4 and BDL models, immunofluorescence
T1 sequence (P43406 31-885 limits assumed): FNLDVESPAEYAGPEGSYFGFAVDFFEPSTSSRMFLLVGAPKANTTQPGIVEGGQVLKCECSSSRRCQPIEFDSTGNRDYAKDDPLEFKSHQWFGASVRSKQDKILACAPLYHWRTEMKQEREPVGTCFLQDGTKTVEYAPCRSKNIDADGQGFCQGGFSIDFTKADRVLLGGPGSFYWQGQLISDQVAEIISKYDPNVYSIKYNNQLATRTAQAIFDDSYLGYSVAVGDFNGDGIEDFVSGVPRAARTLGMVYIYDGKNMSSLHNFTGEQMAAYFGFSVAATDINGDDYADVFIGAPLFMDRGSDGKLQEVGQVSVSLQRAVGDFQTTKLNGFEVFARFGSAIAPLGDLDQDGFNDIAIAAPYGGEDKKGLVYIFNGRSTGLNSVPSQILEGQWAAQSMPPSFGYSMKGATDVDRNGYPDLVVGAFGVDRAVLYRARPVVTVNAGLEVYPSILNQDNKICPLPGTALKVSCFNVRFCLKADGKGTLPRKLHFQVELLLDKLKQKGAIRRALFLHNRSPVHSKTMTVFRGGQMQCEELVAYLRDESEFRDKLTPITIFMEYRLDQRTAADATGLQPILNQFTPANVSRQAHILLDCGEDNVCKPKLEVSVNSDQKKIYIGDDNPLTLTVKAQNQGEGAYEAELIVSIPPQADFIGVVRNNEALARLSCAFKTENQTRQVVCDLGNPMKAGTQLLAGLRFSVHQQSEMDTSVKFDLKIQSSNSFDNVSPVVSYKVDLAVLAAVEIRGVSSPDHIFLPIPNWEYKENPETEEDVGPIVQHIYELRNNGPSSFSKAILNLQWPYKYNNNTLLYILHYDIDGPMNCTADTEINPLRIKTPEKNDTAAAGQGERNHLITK
T1 sequence (P43406 887-1044 partner limits assumed): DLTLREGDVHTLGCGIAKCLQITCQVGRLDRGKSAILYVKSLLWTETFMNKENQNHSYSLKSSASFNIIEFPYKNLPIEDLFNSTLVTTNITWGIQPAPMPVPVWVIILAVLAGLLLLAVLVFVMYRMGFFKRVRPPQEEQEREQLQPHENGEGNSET
T1 sequence (O54890 26-787): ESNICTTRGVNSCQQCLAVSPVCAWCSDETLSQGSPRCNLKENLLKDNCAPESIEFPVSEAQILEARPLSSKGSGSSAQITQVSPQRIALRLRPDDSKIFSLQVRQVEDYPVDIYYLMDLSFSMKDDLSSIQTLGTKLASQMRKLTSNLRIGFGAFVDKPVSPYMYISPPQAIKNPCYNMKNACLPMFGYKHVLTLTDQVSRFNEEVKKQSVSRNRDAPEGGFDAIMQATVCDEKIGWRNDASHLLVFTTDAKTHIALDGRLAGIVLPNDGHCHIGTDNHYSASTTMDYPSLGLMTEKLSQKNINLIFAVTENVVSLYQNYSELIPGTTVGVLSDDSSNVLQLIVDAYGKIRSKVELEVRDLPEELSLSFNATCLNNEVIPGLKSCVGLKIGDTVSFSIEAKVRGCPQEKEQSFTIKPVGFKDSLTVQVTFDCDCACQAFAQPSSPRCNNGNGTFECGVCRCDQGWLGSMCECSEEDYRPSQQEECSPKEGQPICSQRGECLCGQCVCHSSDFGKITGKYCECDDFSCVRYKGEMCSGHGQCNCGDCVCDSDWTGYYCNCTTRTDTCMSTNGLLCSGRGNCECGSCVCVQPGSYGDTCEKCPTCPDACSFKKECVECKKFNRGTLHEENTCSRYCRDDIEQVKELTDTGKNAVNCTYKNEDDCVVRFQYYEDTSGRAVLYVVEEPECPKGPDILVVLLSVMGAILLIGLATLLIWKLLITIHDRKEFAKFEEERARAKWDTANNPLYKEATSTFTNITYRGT
In short: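 Liver fibrosis was induced in 10-week-old male CD1 mice with CCl4, 0.2 mL/kg as 1:5 CCl4:olive oil, i.p. twice weekly for up to 12 weeks. Other mice had the common bile duct transected via midline laparotomy and were killed after 3 weeks. Frozen liver sections were co-stained with a FITC-labelled dimeric RGD peptide probe and α-SMA and CD68 antibodies to assess co-localization.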

| co-localization with CD68 (integrin αvβ3 [2]) | co-localization with α-SMA (integrin αvβ3 [2]) | co-localization with CD68 (integrin αvβ3 [3]) | co-localization with α-SMA (integrin αvβ3 [3]) | Molecule | serum ALT ([1]; sham 20.66±1.383) | serum AST ([1]; sham 76.24±6.128) | hepatic TGF-β1 mRNA level increase (TGF-β1; 6 weeks of CCl4 treatment) [fold] | hepatic TGF-β1 mRNA level increase (TGF-β1; 12 weeks of CCl4 treatment) [fold] |
| --- | --- | --- | --- | --- | --- | --- | --- | --- |
| – | – | – | – | ClC(Cl)(Cl)Cl [CCl4, carbon-tetrachloride] | 96.22±18.5 | 125.7±9.82 | 2 | 8 |
| low co-localization | high co-localization | little co-localization | high co-localization | FITC-E(PEG4-RGDfK)2 [FITC-RGD2] | – | – | – | – |
